Experimental data as given in ChEMBL document CHEMBL1156418, “Identification and phenotypic characterization of a beta-lactam-dependent, methicillin-resistant Staphylococcus aureus strain” (2007).
≈ marks a conversion by molar mass, not a printed value. Calls of active or inactive are those of the source. The rule behind the calls is not given here.

What was measured:
Staphylococcus aureus [1] = assay: Antibacterial activity against methicillin-resistant Staphylococcus aureus 2884; type: functional
Staphylococcus aureus [2] = assay: Antibacterial activity against methicillin-resistant Staphylococcus aureus 2884 isolate by disc diffusion method; type: functional
Method in brief: (§1)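 Disk diffusion on 100-mm Mueller-Hinton agar plates inoculated with a 0.5 McFarland suspension. Disks: oxacillin 5 μg, cefoxitin 30 μg, ceftobiprole 30 μg, amoxicillin-clavulanic acid 20/10 μg, ofloxacin 5 μg, imipenem 10 μg. Inhibition zone diameters were read per CLSI and CASFM guidelines.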

Staphylococcus aureus [3] = assay: Antibacterial activity against oxacillin-dependent methicillin-resistant Staphylococcus aureus 2884D isolate at 5 ug by disc diffusion method; type: functional, organism-based; method in brief: as §1
Staphylococcus aureus [4] = assay: Antibacterial activity against methicillin-resistant Staphylococcus aureus 2884 isolate at 5 ug by disc diffusion method; type: functional; conditions: read-out: IZ; method in brief: as §1
Staphylococcus aureus [5] = assay: Antibacterial activity against methicillin-resistant Staphylococcus aureus 2884 isolate at 30 ug by disc diffusion method; type: functional, organism-based; method in brief: as §1
Staphylococcus aureus [6] = assay: Antibacterial activity against oxacillin-dependent methicillin-resistant Staphylococcus aureus 2884D isolate; type: functional
Staphylococcus aureus [7] = assay: Antibacterial activity against oxacillin-dependent methicillin-resistant Staphylococcus aureus 2884D isolate assessed as decrease in log bacterial count at >= 256 ug/ml; type: functional
Staphylococcus aureus [8] = assay: Antibacterial activity against methicillin-resistant Staphylococcus aureus 2884 isolate assessed as decrease in log bacterial count at 1 ug/ml; type: functional
Staphylococcus aureus [9] = assay: Effect on blaZ gene expression in oxacillin-dependent methicillin-resistant Staphylococcus aureus 2884D isolate at 0.5 ug/ml by RT-PCR; type: functional, organism-based
Method in brief: (§2)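 TaqMan real-time RT-PCR on RNA from exponential-phase cells grown with or without 0.5 μg/ml oxacillin; the dependent strain was also grown on blood agar without oxacillin. Each reaction used 25 ng total RNA, 500 nM primers and 100 nM probe. Cycling: 48°C 30 min, 95°C 10 min, then 40 × (95°C 15 s, 60°C 1 min). Quantified by C_T against a standard curve, expressed relative to 16S; triplicate runs.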

Staphylococcus aureus [10] = assay: Effect on blaZ gene expression in oxacillin-dependent methicillin-resistant Staphylococcus aureus 2884D isolate at 0.5 ug/ml in presence of blood agar by RT-PCR; type: functional, organism-based; method in brief: as §2
Staphylococcus aureus [11] = assay: Induction of blaR1 gene expression in methicillin-resistant Staphylococcus aureus 2884 isolate by RT-PCR; type: functional, organism-based; method in brief: as §2
Staphylococcus aureus [12] = assay: Induction of blaI mRNA expression in methicillin-resistant Staphylococcus aureus 2884 isolate by RT-PCR; type: functional, organism-based; method in brief: as §2
Staphylococcus aureus [13] = assay: Induction of blaI mRNA expression in oxacillin-dependent methicillin-resistant Staphylococcus aureus 2884D isolate by RT-PCR; type: functional, organism-based; method in brief: as §2
Staphylococcus aureus [14] = assay: Decrease in PBP2 gene expression in oxacillin-dependent methicillin-resistant Staphylococcus aureus 2884D isolate by RT-PCR; type: functional, organism-based; method in brief: as §2
Staphylococcus aureus [15] = assay: Effect on vraSR gene expression in oxacillin-dependent methicillin-resistant Staphylococcus aureus 2884D isolate in presence of blood agar by RT-PCR; type: functional, organism-based; method in brief: as §2
Staphylococcus aureus [16] = assay: Induction of blaR1 gene expression in oxacillin-dependent methicillin-resistant Staphylococcus aureus 2884D isolate by RT-PCR; type: functional, organism-based; method in brief: as §2

With `Nc1nc(/C(=N/O)C(=O)N[C@@H]2C(=O)N3C(C(=O)O)=C(/C=C4\CCN([C@@H]5CCNC5)C4=O)CS[C@H]23)ns1` [CEFTOBIPROLE] as the compound, how does the MIC (Staphylococcus aureus [1]) read?
The MIC was 2 µg/mL (≈ 3.74 µM).

What about the “inhibition zone (IZ)” value (Staphylococcus aureus [2]) of the same compound?
The value was 34 mm.

Which results are given for `CC1COc2c(N3CCN(C)CC3)c(F)cc3c(=O)c(C(=O)O)cn1c23` (stereo unspecified) [OFLOXACIN]?
Activity (Staphylococcus aureus [3]): inactive; zone of inhibition at 5 µg/disc (Staphylococcus aureus [4]): 15 mm; Activity (Staphylococcus aureus [5]): inactive

How did the MIC (Staphylococcus aureus [1]) turn out when `C[C@@H](O)[C@H]1C(=O)N2C(C(=O)O)=C(SCCNC=N)C[C@H]12` [IMIPENEM ANHYDROUS] was run?
The MIC was 8 µg/mL (≈ 26.7 µM).

Which MIC (Staphylococcus aureus [1]) does the source give for `CO[C@@]1(NC(=O)Cc2cccs2)C(=O)N2C(C(=O)O)=C(COC(N)=O)CS[C@@H]21` (single isomer, unassigned) [CEFOXITIN] here?
The MIC was 32 µg/mL (≈ 74.9 µM).

And the zone of inhibition at 5 µg/disc (Staphylococcus aureus [4])?
The zone of inhibition at 5 µg/disc was 13 mm.

What does the source list for `Cc1onc(-c2ccccc2)c1C(=O)N[C@@H]1C(=O)N2[C@@H]1SC(C)(C)[C@@H]2C(=O)O` [OXACILLIN]?
MIC (Staphylococcus aureus [1]): 64 µg/mL (≈ 159 µM); MIC (Staphylococcus aureus [6]): ≥ 256 µg/mL; CFU/ml (Staphylococcus aureus [7]): 3; CFU/ml (Staphylococcus aureus [8]): 4; zone of inhibition at 5 µg/disc (Staphylococcus aureus [4]): 15 mm; Activity (Staphylococcus aureus [9]): inactive; Activity (Staphylococcus aureus [10]): inactive; Activity (Staphylococcus aureus [11]): inactive; Activity (Staphylococcus aureus [12]): Active; Activity (Staphylococcus aureus [13]): inactive; Activity (Staphylococcus aureus [14]): Active; Activity (Staphylococcus aureus [15]): inactive; Activity (Staphylococcus aureus [16]): Active
